The target of data set [1] is T1, Sodium- and chloride-dependent GABA transporter 1 (Mus musculus, UniProt P31648). Put plainly: Inhibition of mouse GAT1 expressed in HEK293 cells assessed as reduction in [3H]GABA uptake preincubated cells with photoirradiated compound for 25 mins followed by [3H]GABA addition measured after 4 mins by liquid scintillation counting method. Type of data set: cell-based. In outline: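 HEK293 cells stably expressing the mouse GAT subtype (about 200000 cells) preincubated with compound for 25 min at 25 °C in the dark with shaking. Then 8 nM [3H]GABA plus 32 nM unlabeled GABA (final) added for 4 min. Stopped by filtration; filter radioactivity by scintillation counting. Photoisomerized 10 mM DMSO-d6 stocks (photostationary state, Z/E ratio by 1H NMR) diluted protected from light; non-irradiated stock tested in parallel.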

Data set [2] in a line: Half life of thermal relaxation of compound in pH 7.4 DMSO-d6/phosphate-buffer using photoirradiated compound at 50 uM incubated in dark by UV/vis-spectroscopy. Type of data set: physicochemical. Particulars: pH 7.4, 50 µM.
Data set [3] is described as follows: Half life of thermal relaxation of compound in DMSO-d6 using photoirradiated compound by 1H NMR method. Type of data set: physicochemical. In outline:
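Irradiated to photostationary state as 10 mM stock in DMSO-d6 (1 mL, within 10 min); 1H NMR spectra recorded starting immediately after irradiation. Z/E fraction α from spectra plotted against time, fit to a single exponential to give half-life; 25 °C.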

Data set [4] addresses T1, Sodium- and chloride-dependent GABA transporter 1. Put plainly: Inhibition of mouse GAT1 assessed as reduction in GABA uptake.
Data set [5] has the same target. Put plainly: Inhibition of mouse GAT1 assessed as reduction in GABA uptake using photoirradiated compound. In outline:
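A 10 mM DMSO-d6 stock was irradiated to its photostationary state: 350 nm Rayonet for diphenyldiazenes, 375 nm LED for naphthylphenyldiazenes. (Z)/(E) ratio was checked by 1H NMR, and dilutions were made protected from light. mGAT1-HEK293 cells were preincubated 25 min at 25 °C in the dark, then given 4 min uptake of 8 nM [3H]GABA plus 32 nM GABA. Filtration and scintillation counting gave pIC50.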

Molecules are shown by their SMILES.

Broadly, the IC50 is the concentration that inhibits the measured activity by half. With `O=C(O)C1CCCN(CCC#Cc2cccc(N=Nc3ccccc3)c2)C1` (mixture of isomers), in data set [1], the IC50 was 891 nM. In addition, the t1/2 in data set [2] stood at 22 days; in data set [3], 15 days.

Take `O=C(O)[C@@H]1CCCN(CCOCCc2cccc(N=Nc3cccc4ccccc34)c2)C1` (mixture of isomers): the IC50 in data set [4] is 407 nM; in data set [5] it was 1660 nM.

Source of the values: ChEMBL document CHEMBL4130630 (J Med Chem, 2018).
